The values below come from ChEMBL document CHEMBL4177769, “Highly Selective and Potent Ectonucleotide Pyrophosphatase-1 (NPP1) Inhibitors Based on Uridine 5'-Pα,α-Dithiophosphate Analogues” (J Med Chem, 2018).

The source made the active and inactive calls. The rule behind the calls is not given here.

Series [1] has as its target T1, Ectonucleotide pyrophosphatase/phosphodiesterase family member 1 (Homo sapiens) (UniProt P22413).
T1 sequence (whole entry): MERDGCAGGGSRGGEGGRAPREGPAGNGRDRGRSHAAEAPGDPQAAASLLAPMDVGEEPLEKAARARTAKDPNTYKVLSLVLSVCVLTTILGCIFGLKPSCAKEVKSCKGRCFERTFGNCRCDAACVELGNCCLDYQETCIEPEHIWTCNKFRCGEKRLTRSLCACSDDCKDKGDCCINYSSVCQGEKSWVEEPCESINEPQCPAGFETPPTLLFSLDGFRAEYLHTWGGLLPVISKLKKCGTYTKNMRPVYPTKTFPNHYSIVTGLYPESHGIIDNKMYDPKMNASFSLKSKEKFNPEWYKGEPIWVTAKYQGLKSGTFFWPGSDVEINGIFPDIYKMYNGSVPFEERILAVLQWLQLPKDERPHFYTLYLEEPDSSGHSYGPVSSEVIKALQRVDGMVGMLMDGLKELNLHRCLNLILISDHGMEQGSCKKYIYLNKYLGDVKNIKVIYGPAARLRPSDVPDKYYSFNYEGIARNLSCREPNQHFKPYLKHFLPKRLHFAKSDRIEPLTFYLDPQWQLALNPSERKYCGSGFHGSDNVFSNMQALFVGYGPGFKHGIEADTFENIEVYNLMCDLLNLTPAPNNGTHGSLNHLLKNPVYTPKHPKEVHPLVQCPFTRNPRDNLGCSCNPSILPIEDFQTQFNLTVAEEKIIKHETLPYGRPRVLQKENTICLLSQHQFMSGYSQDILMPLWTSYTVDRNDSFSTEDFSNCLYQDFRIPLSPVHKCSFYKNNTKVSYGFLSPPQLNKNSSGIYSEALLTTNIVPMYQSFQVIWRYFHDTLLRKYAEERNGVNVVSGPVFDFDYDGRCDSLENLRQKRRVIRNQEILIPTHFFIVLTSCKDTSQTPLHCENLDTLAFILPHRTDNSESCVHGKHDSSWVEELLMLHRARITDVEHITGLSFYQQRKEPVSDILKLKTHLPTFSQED
Kind of series: Inhibition of human NPP1 at 100 uM using pNP-TMP as substrate preincubated for 3 mins followed by substrate addition measured after 15 mins relative to control. Put shortly:
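Human NPP1 (4−5 μg) or NPP3 (12−14 μg) cell lysate in mM 1 CaCl2, 140 NaCl, 5 KCl, 50 Tris pH 8.5, 37 °C. Compound at 100 μM, 3 min preincubation, 100 μM pNP-TMP substrate. p-Nitrophenol read at 405 nm after 15 min. Blank with enzyme added at end subtracted. Activity without compound taken as 100%. At least two independent experiments in triplicate.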

Series [2] deals with T2, Ectonucleoside triphosphate diphosphohydrolase 3 (Homo sapiens) (UniProt O75355).
T2 sequence (whole entry): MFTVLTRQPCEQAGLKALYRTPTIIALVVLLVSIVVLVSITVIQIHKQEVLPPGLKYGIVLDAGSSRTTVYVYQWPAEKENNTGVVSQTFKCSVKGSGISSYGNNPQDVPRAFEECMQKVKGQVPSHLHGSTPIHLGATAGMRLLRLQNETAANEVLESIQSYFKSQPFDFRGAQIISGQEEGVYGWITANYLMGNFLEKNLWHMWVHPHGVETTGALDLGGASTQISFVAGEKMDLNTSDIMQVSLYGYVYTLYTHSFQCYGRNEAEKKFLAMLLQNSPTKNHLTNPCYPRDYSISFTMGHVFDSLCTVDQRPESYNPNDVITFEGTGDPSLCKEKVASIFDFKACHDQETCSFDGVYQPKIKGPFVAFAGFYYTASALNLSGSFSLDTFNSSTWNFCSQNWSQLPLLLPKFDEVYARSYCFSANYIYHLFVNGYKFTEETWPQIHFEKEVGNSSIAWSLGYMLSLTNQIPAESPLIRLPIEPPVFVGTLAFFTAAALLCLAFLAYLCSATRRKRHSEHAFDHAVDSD
Kind of series: Inhibition of human NTPDase3 at 100 uM using ATP as substrate preincubated for 3 mins followed by substrate addition measured after 10 mins by malachite green reagent-based assay. Put shortly: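 Compound at 100 μM, 3 min preincubation, 100 μM ATP, 10 min. Stopped with malachite green; Pi read at 630 nm. Blank with enzyme added after stop subtracted. Activity with ATP alone taken as 100%.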

Series [3] addresses P2Y purinoceptor 2 (Homo sapiens) (UniProt P41231). As to the kind of experiment: Agonist activity at recombinant human P2RY2 expressed in AD293 cells assessed as increase in intracellular calcium levels by Fluo-4/AM dye-based spectrofluorometer. The format is functional, cell-based. Put shortly:
(§1)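 Human P2Y2, P2Y4 or P2Y6 receptor stably expressed in AD293 cells. Compound at 100 μM. Agonism read as change in intracellular calcium (Δ[Ca2+]i), with UDP or UTP as control.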
(A change in cytosolic calcium serves as a functional read-out for many receptors and channels.)

The target in series [4] is P2Y purinoceptor 6 (Homo sapiens) (UniProt Q15077). As to the kind of experiment: Agonist activity at recombinant human P2RY6 expressed in AD293 cells assessed as increase in intracellular calcium levels by Fluo-4/AM dye-based spectrofluorometer. It is filed as functional, cell-based. The procedure, abridged:
as §1

For series [5] the target is unchanged. Kind of series: Agonist activity at recombinant human P2RY6 expressed in AD293 cells assessed as increase in intracellular IP1 levels. It is filed as functional, cell-based. Put shortly:
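Human P2Y6 receptor stably expressed in AD293 cells. Compound at 100 μM. Gq activation read as accumulation of inositol 1-phosphate (IP1).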

Series [6] is described as follows: Drug metabolism at 2 mM at acidic pH after 5 days by 31P NMR method. The format is physicochemical. As to conditions: read-out: Drug metabolism.
Series [7] is described as follows: Stability of the compound assessed as air oxidation at room temperature at 1.8 mM after 3 weeks by 31P NMR method. It is filed as physicochemical. The following applies: 504 h, 1800 µM.

Sequence of P2Y purinoceptor 2 (Homo sapiens) (P41231 whole entry): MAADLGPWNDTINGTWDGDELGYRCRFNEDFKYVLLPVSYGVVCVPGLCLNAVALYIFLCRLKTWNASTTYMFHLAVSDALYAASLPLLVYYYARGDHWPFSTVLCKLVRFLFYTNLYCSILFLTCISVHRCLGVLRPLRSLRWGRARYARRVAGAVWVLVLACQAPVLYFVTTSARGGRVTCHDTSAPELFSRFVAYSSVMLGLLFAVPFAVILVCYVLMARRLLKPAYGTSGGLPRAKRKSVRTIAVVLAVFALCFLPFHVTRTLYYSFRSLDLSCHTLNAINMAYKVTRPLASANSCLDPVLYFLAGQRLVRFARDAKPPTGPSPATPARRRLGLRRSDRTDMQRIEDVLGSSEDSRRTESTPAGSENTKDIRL
Sequence of P2Y purinoceptor 6 (Homo sapiens) (Q15077 whole entry): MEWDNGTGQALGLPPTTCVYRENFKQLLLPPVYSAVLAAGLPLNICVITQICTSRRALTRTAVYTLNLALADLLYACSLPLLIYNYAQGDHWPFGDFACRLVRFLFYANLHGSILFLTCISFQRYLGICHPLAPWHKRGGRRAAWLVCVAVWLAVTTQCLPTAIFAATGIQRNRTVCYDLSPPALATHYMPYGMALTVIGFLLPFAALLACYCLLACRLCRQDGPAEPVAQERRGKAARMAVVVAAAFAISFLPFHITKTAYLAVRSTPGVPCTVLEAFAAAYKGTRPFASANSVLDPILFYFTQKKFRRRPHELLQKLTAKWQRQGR

Turning to `O=c1ccn([C@@H]2O[C@H](COP(=S)(S)OP(=O)(O)O)[C@@H](O)[C@H]2O)c(=O)[nH]1` (some centres undefined), the inhibition (usually the relative decrease from the control value, in per cent) was 80 to 100% in series [1] and 15% in series [2]. In addition, the outcome in series [3] was inactive. Besides, the outcome in series [4] and in series [5] was Active.

For the compound `O=c1ccn([C@@H]2O[C@H](COP(=S)(S)OP(=O)(O)CP(=O)(O)O)[C@@H](O)[C@H]2O)c(=O)[nH]1` (some centres undefined), the degraded at 120 h, 2000 µM in series [6] was 2%. Also, the inhibition in series [1] was 80 to 100%; in series [2], 15%. For the same compound, the result in series [3] and in series [5] was inactive. Besides, in series [4], the outcome was Active. Further, the Stability result in series [7] was “Stable”.

Take `O=c1ccn([C@@H]2O[C@H](COP(=S)(S)OP(=O)(O)OP(=O)(O)O)[C@@H](O)[C@H]2O)c(=O)[nH]1` (some centres undefined): the degraded at 120 h, 2000 µM in series [6] came out at 11%. This compound gave an inhibition in series [1] of 100%. Also, the inhibition result in series [2] was “inactive”. Also, the result in series [3] was inactive. Also, the outcome in series [4] and in series [5] was Active. The Stability result in series [7] is recorded as “Stable”.
